What all share (type): functional
The species named for experiment [1] is Mus musculus. As to the kind of experiment: [3H]TdR uptake measured by spleen cell proliferation assay by adding compound dose of 100 ng/mL. In short, it runs like this: (§1)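 Spleens from female C57BL/6 mice dissociated in RPMI 1640, red cells lysed with Tris NH4Cl, washed three times in PBS. Cells (2.5 × 10^5/well, 10% FCS RPMI 1640) cultured with sample or DMSO vehicle (0.001–0.1%) for 18 h at 37 °C, 5% CO2; [3H]TdR 0.5 μCi/well added, uptake counted by liquid scintillation 8 h later. Mean ± S.D.; p < 0.05 vs vehicle.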

The species named for experiment [2] is Mus musculus. As to the kind of experiment: [3H]-TdR uptake measured by spleen cell proliferation assay by adding compound dose of 1 ng/mL. In short, it runs like this: as §1
Experiment [3] is filed under the species Mus musculus. As to the kind of experiment: [3H]TdR uptake measured by spleen cell proliferation assay by adding compound dose of 10 ng/mL. An outline of the steps: as §1

The results in this text go back to ChEMBL document CHEMBL1132217, “Syntheses of biotinylated alpha-galactosylceramides and their effects on the immune system and CD1 molecules” (1999).

For the compound `CCCCCCCCCCCCCCC[C@@H](O)[C@H](CO[C@H]1O[C@@H](CO)[C@H](O)[C@H](O)[C@@H]1O)NC(=O)CCCCCCCCCCNC(=O)CCCCCNC(=O)CCCC[C@@H]1SC[C@@H]2NC(=O)N[C@@H]21`, the Incorporation in the experiment filed under Mus musculus [1] was 14588 c.p.m; in the experiment filed under Mus musculus [2], 4628 c.p.m; in the experiment filed under Mus musculus [3] it was 8665 c.p.m.

With `CCCCCCCCCCCCCCCC[C@H](CO[C@H]1O[C@@H](CO)[C@H](O)[C@H](O)[C@@H]1O)NC(=O)CCCCCCCCCCNC(=O)CCCCCNC(=O)CCCC[C@@H]1SC[C@@H]2NC(=O)N[C@@H]21`, the figures for the Incorporation in the experiment listed under Mus musculus [1], in the experiment listed under Mus musculus [2] and in the experiment listed under Mus musculus [3] were 9427 c.p.m, 4803 c.p.m and 5330 c.p.m, respectively.

For `CCCCCCCCCCCCCC[C@@H](O)[C@@H](O)[C@H](CO[C@H]1O[C@@H](CO)[C@H](O)[C@H](O)[C@@H]1O)NC(=O)CCCCCCCCCCNC(=O)CCCCCNC(=O)CCCC[C@@H]1SC[C@@H]2NC(=O)N[C@@H]21` (stereo in doubt; form 1), the Incorporation in the experiment filed under Mus musculus [1] worked out at 5463 c.p.m; in the experiment listed under Mus musculus [2], 4811 c.p.m; in the experiment listed under Mus musculus [3], 4833 c.p.m.

In the case of `CCCCCCCCCCCCCCCCCCCCCCCCCC(=O)N[C@@H](CO[C@H]1O[C@H](CO)[C@H](O)[C@H](O)[C@H]1O)[C@H](O)[C@H](O)CCCCCCCCCCCCCC` [RGI-7000], the Incorporation in the experiment listed under Mus musculus [1] worked out at 17636 c.p.m; in the experiment filed under Mus musculus [2], 13499 c.p.m; in the experiment listed under Mus musculus [3], 17438 c.p.m.
